Sampled rows, rich in hits. Any-hit rate of the full collection: about 3.1%.
INS-1E GSIS act: primary screen for activators of insulin secretion dependent on glucose, INS-1E cells, GLuc reporter luminescence | INS-1E GLuc reporter insulin secretion, 2-3 h | activation, % at 16.6 µM | 370,000 compounds, 0.61% hits;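 active = lowest replicate activation of at least 40%, so every replicate reaches that level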
rRNA inh HTS: inhibitors of bacterial rRNA selective over humanized ribosomes | 350,000 compounds, 1.6% hits | GFP signal change (wild-type ribosome), % (test concentration not listed) | E. coli WT GFP vs humanized-ribosome RFP mutants, fluorescence, 24 h; active compounds read low; DMSO median 0, no signal -100;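 active = significant combined selectivity score with lowered wild-type GFP, culture density cut under 30%, mutant RFP and density less affected; inactive = any of these conditions unmet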
HIV Env fusion: blocks HIV Env-driven cell-cell fusion. 360,000 compounds, 1.1% hits. HeLa-JRFL Env/CEM21 cell fusion, luciferase. inhibition, % at 12.3 µM;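 active = mean replicate inhibition score of at least 50 and every replicate individually at or above 50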
miR122 inh: miR-122 inhibition in Huh7 cells | Huh7 miR-122 Renilla luciferase sensor, 48 h; neutral wells = 0, positive control = 100 | activation (reporter increase), % at 12.5 µM | 340,000 compounds, 0.3% hits;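 active = mean replicate activation score at least 90 and every replicate individually at or above 90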;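 also: higher luciferase means less miR-122 activity so hits act as miR-122 inhibitors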
F508del corr: CFTR F508del correction in bronchial cells; activity (quench increase), % at 7.58 µM; CFBE cells, YFP halide quenching; stimulated with forskolin plus potentiator P3; % fluorescence drop versus neutral controls; AID 720511; 350,000 compounds, 0.36% hits;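 active = mean added fluorescence quench of at least 8% versus neutral control, with both replicates also reaching 8%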;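 also: cells transiently co-express mutant CFTR-F508del with the halide-sensitive YFP; corrector assay measuring rescue of mutant channel to the surface after 24 h compound exposure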
Cneo AK release: Cryptococcus neoformans lysis via adenylate kinase release. C. neoformans lysis, adenylate kinase release luminescence, 4 h; normalised: neutral wells 0, clomiphene wells 100. lysis activity, % at 15 µM. 360,000 compounds, 0.2% hits;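 active = mean lysis activity across replicates of at least 80%, whatever share of replicates individually reach that level; inactive = mean lysis activity below 80%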
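read-out = cell lysis signal | test system = log-phase Cryptococcus neoformans yeast cells | input = cells at 5 × 10^6 per mL | medium = fresh YPD growth medium | signal = luminescent adenylate kinase detection reagent | timing = 4 h at 37 °C static, read 1 h later | dosing = single dose | controls = Clomiphene as positive lysis control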
Of the large screens only hits and unclear results are named; the others gave an inactive call; ! = not confirmed by another sample; [ ] = dose if it differs, or a comment.

COCC(=O)Nc1ccc2c(c1)OC[C@@H](C)N(Cc1ccccc1F)C[C@H](C)[C@H](OC)CN(C)C2=O	none (no result: HIV Env fusion)
C[C@@H]1CCCCO[C@@H](CN(C)C(=O)Cc2ccccc2)[C@H](C)CN([C@@H](C)CO)C(=O)c2cc(NC(=O)Nc3cccc4ccccc34)ccc2O1	none
C/C=C/c1ccc(OCCOCCNCc2ccccc2)c(OC)c1	HIV Env fusion 89 (no result: miR122 inh)
CCOC(=O)c1cc(CC)sc1NC(=O)COC(=O)c1cnccn1	INS-1E GSIS act 69
C[C@@H]1CN([C@@H](C)CO)S(=O)(=O)c2ccc(Br)cc2O[C@@H]1CN(C)C	none
O=C(c1cccc(F)c1)N1CC2(C1)[C@H](c1ccccc1)[C@@H](CO)N2C(=O)C1CCC1	none (no result: HIV Env fusion, miR122 inh, Cneo AK release)
C[C@@H]1CCCCO[C@H](CN(C)Cc2ccccc2)[C@H](C)CN([C@H](C)CO)C(=O)c2cc(NS(=O)(=O)c3cn(C)cn3)ccc2O1	none
C[C@@H]1CN([C@H](C)CO)C(=O)c2cc(NC(=O)Cc3ccccc3)ccc2O[C@@H](C)CCCCO[C@H]1CN(C)Cc1ccc(C(F)(F)F)cc1	HIV Env fusion 73[16.7 µM]
COc1ccccc1C#Cc1cnc2c(c1)C(=O)N([C@H](C)CO)C[C@@H](C)[C@@H](CN(C)C(=O)CC1CC1)O2	none (no result: HIV Env fusion, miR122 inh, Cneo AK release)
CS(=O)(=O)c1cnc(-c2ccccc2)nc1Oc1ccc(Cl)cc1	none (no result: INS-1E GSIS act, rRNA inh HTS, HIV Env fusion, F508del corr, Cneo AK release)
COc1cccc(C2c3cc4c(cc3OC(NNC(N)=O)C2C)OCO4)c1O (stereo not given)	F508del corr 8.9 (no result: Cneo AK release)
Cc1ccc(S(=O)(=O)NC(=NCc2ccccc2)c2ccc(F)cc2)cc1	miR122 inh 116.5
Cn1nc(-c2ccccc2)c(N2CCCCC2)cc1=O	rRNA inh HTS -42 (no result: miR122 inh, Cneo AK release)
CCCC#Cc1ccc2c(c1)O[C@@H](CN(C)S(=O)(=O)c1cccc(F)c1)[C@@H](C)CN([C@H](C)CO)S2(=O)=O	HIV Env fusion 64[16.7 µM]
Cc1ccccc1Cn1ccc(NC(=O)c2cc3nc(-c4ccco4)cc(C(F)(F)F)n3n2)n1	INS-1E GSIS act 66 (no result: rRNA inh HTS, HIV Env fusion, F508del corr)
O=S(=O)(NCCc1ccccc1)c1ccc(S(=O)(=O)N2CCCCC2)cc1	none (no result: HIV Env fusion)
CCCNC(=O)Nc1ccc2c(c1)OC[C@@H](C)N(C(=O)C1CC1)C[C@H](C)[C@@H](OC)CN(C)C2=O	none (no result: HIV Env fusion)
O=c1c2ccccc2nc(COc2ccccc2)n1/N=C/c1c[nH]c2ccccc12	none (no result: F508del corr)
O=C(NC1CCCCC1)C(c1ccccc1F)n1c(=O)c(-c2ccco2)nc2ccccc21 (stereo not given)	HIV Env fusion 59 (no result: miR122 inh, Cneo AK release)
CCOc1nc(CC(C)C)c2c(c1C#N)CC(C)(C)OC2	INS-1E GSIS act 51.2
COc1ccc(C2CC(c3ccccc3)=NN2c2ccc(S(N)(=O)=O)cc2)cc1OC (stereo not given)	none (no result: miR122 inh, Cneo AK release)
O=C(N[C@H]1CC[C@H](CC(=O)N2CCCCC2)O[C@@H]1CO)c1ccccn1	none (no result: miR122 inh)
Cc1ccc(CNc2nc(NCc3ccccc3)nc3ccsc23)c(C)c1	INS-1E GSIS act 196
CCOCC(=O)Nc1ccccc1C(=O)OCC	none (no result: INS-1E GSIS act, rRNA inh HTS, HIV Env fusion, F508del corr)
CCCNC(=O)C[C@@H]1CC[C@@H]2[C@@H](COc3ccc(NC(=O)c4cccc(C(F)(F)F)c4)cc3C(=O)N2C)O1	none
O=C(O)CSCC(=O)NCc1c(Cl)cccc1Oc1ccccc1	none (no result: INS-1E GSIS act, rRNA inh HTS)
Cc1cc(Oc2ccc(Cl)cc2)nc(-c2ccccn2)n1	rRNA inh HTS -33
O=S(=O)(c1ccc(Br)cc1)N1CCCc2ccccc21	F508del corr 11
CCCC/C(O)=C1\C(=O)CCCC1=NCCc1c(C)[nH]c2ccc(OC)cc12	rRNA inh HTS -18
OCC1OC(n2ccc3c2ncn2ncnc32)C(O)C1O (stereo not given)	HIV Env fusion 55 (no result: miR122 inh)
CO[C@@H]1CN(C)C(=O)c2cc(NC(=O)C3CC3)ccc2OC[C@H](C)N(Cc2cccc(F)c2)C[C@H]1C	none (no result: HIV Env fusion, miR122 inh)
C[C@H]1CN([C@@H](C)CO)C(=O)Cc2cc(NC(=O)c3ccncc3)ccc2O[C@@H]1CN(C)Cc1ccc(C(=O)O)cc1	none (no result: HIV Env fusion)
CC(C)(C)NS(=O)(=O)c1ccc(NC(=O)C2CCCCC2)cc1	none
CSc1cccc(NC(=S)NC(=O)CCc2ccccc2)c1	none
CCOC(=O)CNC(=S)N(Cc1ccccc1)Cc1cccs1	rRNA inh HTS -26
C#C[C@]1(O)CC[C@H]2[C@@H]3CCc4cc(OC)ccc4[C@H]3CC[C@@]21C	F508del corr 8.4 (no result: INS-1E GSIS act, rRNA inh HTS)
O=C(CCc1ccc(S(=O)(=O)NC2CCCCC2)cc1)Nc1ccccc1	none (no result: rRNA inh HTS, HIV Env fusion, F508del corr)
CCCNC(=O)C[C@@H]1CC[C@@H]2[C@@H](COc3ccc(NC(=O)CCC)cc3C(=O)N2C)O1	Cneo AK release 105
FC(F)(F)c1nc(-c2cccs2)ncc1-c1nnnn1-c1ccc(Cl)cc1	HIV Env fusion 70 (no result: INS-1E GSIS act, rRNA inh HTS, miR122 inh, F508del corr, Cneo AK release)
CCC(=O)Nc1ccc2c(c1)C(=O)N(C)[C@H]1CC[C@H](CC(=O)NC3CCCC3)O[C@H]1CO2	HIV Env fusion 57[16.7 µM]
C[C@@H]1CN([C@@H](C)CO)C(=O)c2cc(NC(=O)NC3CCCCC3)ccc2O[C@@H](C)CCCCO[C@@H]1CN(C)S(=O)(=O)c1cccs1	none
CCN(CC)C(=O)n1c(Cc2ccccc2)nc2ccccc21	INS-1E GSIS act 48
COc1ccc(-c2nnn(CC(=O)c3c[nH]c4ccccc34)n2)cc1OC	none (no result: rRNA inh HTS, HIV Env fusion, F508del corr)
O=C(Cn1cnc2c(OCc3ccccc3)ncnc21)N[C@H](CO)Cc1cc2ccccc2[nH]1	INS-1E GSIS act 49
CCCCCCc1cc2cc(C(=O)Nc3ccc(OC)cc3)c(=O)oc2cc1O	none (no result: miR122 inh, Cneo AK release)
Cc1ccc(NC(=O)c2cc(N3C(=O)C=CC3=O)ccc2Cl)cc1C	INS-1E GSIS act 50 (no result: rRNA inh HTS, F508del corr)
COc1ccc(S(=O)(=O)N(C)C[C@@H]2Oc3ccc(NS(=O)(=O)c4ccc(Cl)cc4)cc3C(=O)N([C@@H](C)CO)C[C@H]2C)cc1	none (no result: HIV Env fusion)
O=C(Nc1nc(-c2cccs2)cs1)c1ccc(S(=O)(=O)N2CCCC2)cc1	HIV Env fusion inconclusive (no result: INS-1E GSIS act, rRNA inh HTS, miR122 inh, F508del corr)
Nc1ccn(C2OC(CO)C(O)C2O)c(=O)n1 (stereo not given)	F508del corr 9.7 (no result: INS-1E GSIS act, rRNA inh HTS, HIV Env fusion)
Cc1noc(C)c1S(=O)(=O)N(C)C[C@H]1Oc2ccc(NS(C)(=O)=O)cc2C(=O)N([C@H](C)CO)C[C@@H]1C	none (no result: HIV Env fusion, miR122 inh, F508del corr, Cneo AK release)
CCOc1ccccc1/C=C/C(=O)c1ccc(Cl)cc1	rRNA inh HTS -27 (no result: INS-1E GSIS act, miR122 inh, F508del corr, Cneo AK release)
COc1ccc(/C=C/C(=O)OCC(=O)N2c3ccccc3CC2C)c(OC)c1 (stereo not given)	none
